Measurements from ChEMBL document CHEMBL1128413, “The serotonin 5-HT4 receptor. 1. Design of a new class of agonists and receptor map of the agonist recognition site” (J Med Chem, 1995).

Experiments:
[1] = biological target: T1, Alpha-1A adrenergic receptor (Bos taurus) (UniProt P18130); assay: Binding affinity was evaluated by Alpha-1 adrenergic receptor in calf cortex by displacing prazosin
T1 sequence (whole entry): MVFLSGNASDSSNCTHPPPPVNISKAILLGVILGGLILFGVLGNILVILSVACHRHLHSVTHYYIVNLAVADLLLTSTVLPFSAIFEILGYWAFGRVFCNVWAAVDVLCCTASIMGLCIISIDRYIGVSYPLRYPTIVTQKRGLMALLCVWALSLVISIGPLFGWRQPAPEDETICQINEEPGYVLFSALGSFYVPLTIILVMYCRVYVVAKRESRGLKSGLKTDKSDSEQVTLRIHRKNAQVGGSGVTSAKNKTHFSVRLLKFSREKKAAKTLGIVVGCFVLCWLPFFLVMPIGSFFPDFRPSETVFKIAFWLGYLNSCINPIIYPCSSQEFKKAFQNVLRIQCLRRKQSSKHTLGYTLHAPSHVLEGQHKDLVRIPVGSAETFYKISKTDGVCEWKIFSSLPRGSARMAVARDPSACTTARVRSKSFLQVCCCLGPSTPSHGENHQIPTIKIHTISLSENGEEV
Summary of the method: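 Radioligand displacement with [3H]prazosin on calf cortex membranes; Ki reported.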

[2] = biological target: D(1A) dopamine receptor (Bos taurus) (UniProt Q95136); assay: Binding affinity was evaluated by dopamine receptor D1 […] in the calf striatum by displacing SCH 23390; assay type: tissue-based
Sequence of D(1A) dopamine receptor (Bos taurus) (Q95136 whole entry): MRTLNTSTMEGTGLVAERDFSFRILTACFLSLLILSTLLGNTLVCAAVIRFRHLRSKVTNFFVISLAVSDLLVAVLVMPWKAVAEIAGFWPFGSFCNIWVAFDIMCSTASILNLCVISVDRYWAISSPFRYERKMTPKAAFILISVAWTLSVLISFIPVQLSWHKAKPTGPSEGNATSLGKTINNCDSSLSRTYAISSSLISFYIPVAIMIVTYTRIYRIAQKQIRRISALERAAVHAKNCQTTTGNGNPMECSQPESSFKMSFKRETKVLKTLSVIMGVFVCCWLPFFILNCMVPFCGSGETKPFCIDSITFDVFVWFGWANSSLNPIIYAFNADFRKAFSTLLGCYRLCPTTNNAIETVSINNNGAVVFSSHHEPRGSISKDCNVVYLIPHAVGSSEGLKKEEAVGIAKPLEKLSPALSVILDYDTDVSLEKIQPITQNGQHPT
Summary of the method: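 Radioligand displacement with [3H]SCH 23390 on calf striatum membranes; Ki reported.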

[3] = biological target: 5-hydroxytryptamine receptor 4 (Cavia porcellus) (UniProt O70528); assay: 5-hydroxytryptamine 4 receptor agonist activity in the guinea pig ileum assay; assay type: functional, tissue-based
Sequence of 5-hydroxytryptamine receptor 4 (Cavia porcellus) (O70528 whole entry): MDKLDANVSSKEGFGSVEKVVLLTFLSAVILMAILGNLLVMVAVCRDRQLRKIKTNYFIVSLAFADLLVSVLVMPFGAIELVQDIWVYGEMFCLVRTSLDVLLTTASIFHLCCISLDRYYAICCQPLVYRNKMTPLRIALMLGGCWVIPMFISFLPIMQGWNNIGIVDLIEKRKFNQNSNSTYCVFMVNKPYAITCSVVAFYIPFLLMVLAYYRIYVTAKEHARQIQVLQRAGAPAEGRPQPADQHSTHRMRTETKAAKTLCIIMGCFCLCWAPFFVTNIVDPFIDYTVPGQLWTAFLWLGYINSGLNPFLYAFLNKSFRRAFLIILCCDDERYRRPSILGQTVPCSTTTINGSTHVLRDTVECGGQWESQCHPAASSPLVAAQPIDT
Summary of the method: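 Guinea pig ileum longitudinal muscle strips in tyrode solution with 0.1 μM methysergide. Twitch contractions (2–3 s) evoked by field stimulation with square-wave pulses (0.1 Hz, 2 ms) via platinum electrodes. Once a stable submaximal response is reached, noncumulative concentration–response curves are built for enhancement of twitch. Readouts are pD2 and efficacy relative to 5-HT.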

[4] = biological target: 5-hydroxytryptamine receptor 4 (Cavia porcellus) (UniProt O70528); assay: Compound was evaluated for the relative potency with respect to serotonin against 5-hydroxytryptamine 4 receptor; assay type: functional
[5] = test system: 5-HT1A receptor (Sus scrofa); assay: Binding affinity was evaluated by 5-hydroxytryptamine 1A receptor […] in the pig cortex by displacing 8-OH-DPAT
[6] = biological target: D(2) dopamine receptor (Bos taurus) (UniProt P20288); assay: Binding affinity was evaluated by Dopamine receptor D2 binding in the calf striatum by displacing spiperone; assay type: tissue-based
Sequence of D(2) dopamine receptor (Bos taurus) (P20288 whole entry): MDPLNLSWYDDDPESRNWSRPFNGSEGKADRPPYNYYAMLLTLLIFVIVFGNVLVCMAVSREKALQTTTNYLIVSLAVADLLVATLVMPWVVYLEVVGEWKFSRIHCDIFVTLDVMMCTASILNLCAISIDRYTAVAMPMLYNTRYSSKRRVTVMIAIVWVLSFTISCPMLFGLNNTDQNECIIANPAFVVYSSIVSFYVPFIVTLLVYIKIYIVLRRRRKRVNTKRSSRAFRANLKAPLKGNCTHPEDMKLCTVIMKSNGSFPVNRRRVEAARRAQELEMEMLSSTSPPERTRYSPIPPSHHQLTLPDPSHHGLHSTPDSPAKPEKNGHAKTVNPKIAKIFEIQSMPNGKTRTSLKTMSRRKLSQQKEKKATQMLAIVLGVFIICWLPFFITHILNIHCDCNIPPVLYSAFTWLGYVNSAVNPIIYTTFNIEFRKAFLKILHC
Summary of the method: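 Radioligand displacement with [3H]spiperone on calf striatum membranes; Ki reported.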

[7] = biological target: 5-hydroxytryptamine receptor 2A (Rattus norvegicus) (UniProt P14842); assay: Binding affinity was evaluated by 5-hydroxytryptamine 2A receptor […] in the rat cortex by displacing ketanserin
Sequence of 5-hydroxytryptamine receptor 2A (Rattus norvegicus) (P14842 whole entry): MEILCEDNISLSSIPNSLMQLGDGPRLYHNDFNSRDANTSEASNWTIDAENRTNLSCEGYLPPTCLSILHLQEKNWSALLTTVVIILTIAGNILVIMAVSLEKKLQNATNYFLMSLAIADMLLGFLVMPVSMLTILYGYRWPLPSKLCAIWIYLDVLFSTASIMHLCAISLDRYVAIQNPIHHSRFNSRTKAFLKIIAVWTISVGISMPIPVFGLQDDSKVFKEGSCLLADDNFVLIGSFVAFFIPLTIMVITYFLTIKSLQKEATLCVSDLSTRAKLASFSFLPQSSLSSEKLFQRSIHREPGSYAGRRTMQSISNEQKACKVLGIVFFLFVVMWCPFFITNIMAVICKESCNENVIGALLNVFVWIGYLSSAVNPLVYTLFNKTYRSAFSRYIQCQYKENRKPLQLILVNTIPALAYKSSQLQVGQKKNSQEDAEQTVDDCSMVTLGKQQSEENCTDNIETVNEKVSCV
Summary of the method: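 Radioligand displacement with [3H]ketanserin on rat cortex membranes; Ki reported.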

[8] = biological target: Serotonin 3 (5-HT3) receptor (Homo sapiens) (UniProt P46098+A5X5Y0+O95264+Q70Z44+Q8WXA8); assay: 5-hydroxytryptamine 3 receptor agonism in the guinea pig ileum by functional 5-HT3 receptor assay; assay type: tissue-based; settings: Cavia porcellus, target entry is the homologue from another species
Summary of the method: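 Guinea pig ileum in tyrode solution containing 0.1 μM methysergide. 5-HT3 receptor-mediated contractions recorded isotonically; concentration–response curves built noncumulatively.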

[9] = biological target: D(1A) dopamine receptor (Bos taurus) (UniProt Q95136); settings: Striatum
[10] = biological target: T2, Serotonin 3 receptor (5HT3) (Mus musculus) (UniProt Q9JHJ5+P23979)
[11] = biological target: T2, Serotonin 3 receptor (5HT3) (Mus musculus); remark: listed apart in the source
[12] = biological target: T3, Serotonin 3 receptor (5HT3) (Mus musculus, UniProt Q9JHJ5+P23979); assay: Compound was evaluated for the binding affinity at 5- HT3 receptor subtype; assay type: protein assay
T3 sequence (Q9JHJ5 whole entry): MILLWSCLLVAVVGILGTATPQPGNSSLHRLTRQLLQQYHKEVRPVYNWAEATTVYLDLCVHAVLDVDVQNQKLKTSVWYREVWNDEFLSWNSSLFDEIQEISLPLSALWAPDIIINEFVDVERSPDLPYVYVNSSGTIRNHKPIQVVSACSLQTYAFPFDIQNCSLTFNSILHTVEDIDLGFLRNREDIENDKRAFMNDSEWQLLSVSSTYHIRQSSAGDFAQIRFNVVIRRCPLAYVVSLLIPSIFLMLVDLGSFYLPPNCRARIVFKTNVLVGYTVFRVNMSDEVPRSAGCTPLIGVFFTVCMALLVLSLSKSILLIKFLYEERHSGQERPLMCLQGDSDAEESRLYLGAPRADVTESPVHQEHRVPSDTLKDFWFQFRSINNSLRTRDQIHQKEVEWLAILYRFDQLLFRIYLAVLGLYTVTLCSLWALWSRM
T3 sequence (P23979 whole entry): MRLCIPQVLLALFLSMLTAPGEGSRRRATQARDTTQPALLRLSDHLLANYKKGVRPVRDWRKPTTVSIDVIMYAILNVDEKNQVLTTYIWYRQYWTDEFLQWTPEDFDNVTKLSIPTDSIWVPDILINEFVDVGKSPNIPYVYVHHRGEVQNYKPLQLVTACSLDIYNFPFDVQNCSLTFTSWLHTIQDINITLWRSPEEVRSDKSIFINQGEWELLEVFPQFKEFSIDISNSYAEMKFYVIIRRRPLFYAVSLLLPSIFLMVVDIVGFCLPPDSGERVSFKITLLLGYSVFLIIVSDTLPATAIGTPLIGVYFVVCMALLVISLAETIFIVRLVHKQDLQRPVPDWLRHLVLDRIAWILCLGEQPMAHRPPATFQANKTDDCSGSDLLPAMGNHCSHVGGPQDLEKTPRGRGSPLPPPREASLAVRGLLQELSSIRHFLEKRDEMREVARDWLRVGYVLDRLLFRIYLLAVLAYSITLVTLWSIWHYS
Summary of the method: (§1)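 Radioligand binding to native tissue membranes. Each receptor used its own tissue and [³H]radioligand: 5-HT2A in rat cortex with [³H]ketanserin, 5-HT3 in mouse N1E-115 cells with [³H]tropisetron, α1 in calf cortex with [³H]prazosin, and D2 in calf striatum with [³H]spiperone. Affinity is reported as Ki.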

[13] = biological target: D(2) dopamine receptor (Bos taurus, UniProt P20288); assay: Compound was evaluated for the binding affinity at Dopamine receptor D2; summary of the method: as §1
Sequence of D(2) dopamine receptor (P20288 whole entry): as the sequence (P20288 whole entry) above

Row | Compound | pKD [1] | pKD [2] | pD2 [3] | Potency relative to serotonin [4] | pKD [5] | pKD [6] | pKD [7] | pD2 [8] | pKD [9] | pKD [10] | pKD [11] | Ki [12] [nM] | Ki [13] [nM]
1 | N=C(N)N/N=C/c1c[nH]c2ccc(O)cc12 | < 5.5 | 5.4 | 8.8 | 1.5 | 7.2 | < 5 | 6.6 | < 5 | – | – | – | – | –
2 | COc1cc(N)c(Cl)cc1C(=O)N[C@H]1CN2CCC1CC2 | < 5 | – | 6.8 | 1.9 | – | < 5 | < 5 | – | < 5 | 9.5 | – | – | –
3 | CCN(CC)CCNC(=O)c1cc(Cl)c(N)cc1OC [METOCLOPRAMIDE] | < 5 | – | 5.6 | 1 | – | 7.1 | 5.4 | – | < 5 | – | 6.7 | 200 | 80
4 | COc1cc(N)c(Cl)cc1C(=O)N[C@H]1CCN(CCCOc2ccc(F)cc2)C[C@H]1OC | – | – | 6 | 0.7 | – | 6.5 | – | – | 5.2 | 7.2 | – | – | –
5 | NCCc1c[nH]c2ccc(O)cc12 | – | – | 8.4 | 1 | – | – | – | – | – | – | – | – | –
